From ChEMBL document CHEMBL1137159, “Aminotriazine 5-HT7 antagonists” (Bioorg Med Chem Lett, 2004)

Experiments:
[1] = molecular target: T1, 5-hydroxytryptamine receptor 2C (Homo sapiens, UniProt P28335); assay: Binding affinity against 5-Hydroxy tryptamine 2C receptor
T1 sequence (P28335 whole entry): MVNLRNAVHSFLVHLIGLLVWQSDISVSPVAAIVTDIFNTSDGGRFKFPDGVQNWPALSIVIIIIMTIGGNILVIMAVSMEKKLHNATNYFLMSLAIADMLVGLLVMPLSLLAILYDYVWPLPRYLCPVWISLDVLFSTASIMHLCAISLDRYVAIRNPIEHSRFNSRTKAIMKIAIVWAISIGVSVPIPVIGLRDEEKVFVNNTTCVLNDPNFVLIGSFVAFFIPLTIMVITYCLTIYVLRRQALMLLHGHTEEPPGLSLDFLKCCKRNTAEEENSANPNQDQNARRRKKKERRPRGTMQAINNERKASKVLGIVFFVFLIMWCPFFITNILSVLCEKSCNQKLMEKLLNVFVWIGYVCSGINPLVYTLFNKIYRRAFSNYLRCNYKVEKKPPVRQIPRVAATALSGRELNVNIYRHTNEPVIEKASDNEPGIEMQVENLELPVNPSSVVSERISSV

[2] = molecular target: 5-hydroxytryptamine receptor 6 (Homo sapiens, UniProt P50406); assay: Binding affinity against 5-Hydroxy tryptamine 6 receptor
[3] = molecular target: 5-hydroxytryptamine receptor 7 (Homo sapiens, UniProt P34969); assay: Binding affinity against 5-Hydroxy tryptamine 7 receptor
How it was run: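 Membranes from CHO cells expressing human 5-HT7, homogenized, pelleted at 18,000g, stored at -80 °C. Each well held 30 µg protein in 50 mM HEPES. Incubation was 60 min at 25 °C with 0.1-1000 nM compound and 1 nM [3H]-5-carboxamidotryptamine; nonspecific binding was defined with 10 µM serotonin. Stopped with ice-cold HEPES, GF/B filtration, scintillation counting. Ki by nonlinear regression; triplicate or more.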

[4] = Oral bioavailability in rat; assay type: ADME, organism-based; conditions: in vivo
[5] = molecular target: T2, Adrenergic receptor alpha-1 (Homo sapiens, UniProt P35348+P25100+P35368); assay: Binding affinity against Alpha1 adrenergic receptor; assay type: protein assay
T2 sequence (P35348 whole entry): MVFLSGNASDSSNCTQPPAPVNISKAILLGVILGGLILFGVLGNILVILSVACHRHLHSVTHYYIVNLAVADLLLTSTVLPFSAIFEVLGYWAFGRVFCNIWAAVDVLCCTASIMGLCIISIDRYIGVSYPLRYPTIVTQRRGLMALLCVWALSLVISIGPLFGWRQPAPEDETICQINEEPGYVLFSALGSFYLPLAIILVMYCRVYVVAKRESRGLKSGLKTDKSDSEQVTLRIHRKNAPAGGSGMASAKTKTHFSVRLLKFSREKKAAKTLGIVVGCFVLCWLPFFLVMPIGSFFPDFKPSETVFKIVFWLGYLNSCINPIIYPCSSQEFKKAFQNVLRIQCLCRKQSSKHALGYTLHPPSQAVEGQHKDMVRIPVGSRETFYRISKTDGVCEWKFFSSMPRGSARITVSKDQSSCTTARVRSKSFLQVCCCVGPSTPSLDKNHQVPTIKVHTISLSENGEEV
T2 sequence (P25100 whole entry): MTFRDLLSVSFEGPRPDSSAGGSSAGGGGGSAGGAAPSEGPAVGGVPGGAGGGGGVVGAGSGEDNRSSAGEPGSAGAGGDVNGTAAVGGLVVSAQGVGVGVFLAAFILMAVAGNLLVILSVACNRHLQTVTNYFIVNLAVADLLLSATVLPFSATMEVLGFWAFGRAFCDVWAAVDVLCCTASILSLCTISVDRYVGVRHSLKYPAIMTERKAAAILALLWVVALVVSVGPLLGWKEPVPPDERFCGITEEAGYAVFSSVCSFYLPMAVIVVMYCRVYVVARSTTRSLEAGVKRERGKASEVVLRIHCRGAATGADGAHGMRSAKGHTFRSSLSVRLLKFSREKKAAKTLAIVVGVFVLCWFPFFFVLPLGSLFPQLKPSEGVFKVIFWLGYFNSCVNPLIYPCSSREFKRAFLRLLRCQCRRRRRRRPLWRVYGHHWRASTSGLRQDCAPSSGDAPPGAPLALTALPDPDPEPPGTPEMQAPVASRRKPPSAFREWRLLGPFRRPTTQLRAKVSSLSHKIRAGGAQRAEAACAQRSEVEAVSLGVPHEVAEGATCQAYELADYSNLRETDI
T2 sequence (P35368 whole entry): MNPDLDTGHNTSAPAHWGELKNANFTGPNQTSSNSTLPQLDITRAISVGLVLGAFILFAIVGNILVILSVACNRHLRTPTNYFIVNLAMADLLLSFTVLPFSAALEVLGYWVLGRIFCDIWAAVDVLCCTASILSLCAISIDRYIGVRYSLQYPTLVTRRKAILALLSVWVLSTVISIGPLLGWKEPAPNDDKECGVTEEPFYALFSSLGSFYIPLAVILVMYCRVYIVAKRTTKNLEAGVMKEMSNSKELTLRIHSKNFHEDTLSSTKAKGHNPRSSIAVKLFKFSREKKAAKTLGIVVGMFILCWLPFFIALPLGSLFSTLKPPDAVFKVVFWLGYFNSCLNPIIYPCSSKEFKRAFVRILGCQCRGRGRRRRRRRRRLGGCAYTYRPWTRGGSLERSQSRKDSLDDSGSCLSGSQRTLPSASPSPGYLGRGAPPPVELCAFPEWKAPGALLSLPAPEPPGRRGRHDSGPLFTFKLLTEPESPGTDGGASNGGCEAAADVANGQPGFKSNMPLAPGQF

Sequence of 5-hydroxytryptamine receptor 7 (P34969 whole entry): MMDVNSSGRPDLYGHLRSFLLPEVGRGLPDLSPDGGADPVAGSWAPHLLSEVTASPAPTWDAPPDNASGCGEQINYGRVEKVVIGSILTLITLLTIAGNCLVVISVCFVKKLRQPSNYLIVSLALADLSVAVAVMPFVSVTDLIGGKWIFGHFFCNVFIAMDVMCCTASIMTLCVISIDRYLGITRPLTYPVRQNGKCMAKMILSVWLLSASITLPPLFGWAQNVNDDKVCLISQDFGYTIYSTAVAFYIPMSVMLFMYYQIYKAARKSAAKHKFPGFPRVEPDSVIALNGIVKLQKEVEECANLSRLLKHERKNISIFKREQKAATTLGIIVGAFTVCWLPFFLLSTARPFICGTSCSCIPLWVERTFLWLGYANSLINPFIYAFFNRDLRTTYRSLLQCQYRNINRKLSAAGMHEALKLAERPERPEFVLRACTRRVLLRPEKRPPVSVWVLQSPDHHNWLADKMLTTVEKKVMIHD
Sequence of 5-hydroxytryptamine receptor 6 (P50406 whole entry): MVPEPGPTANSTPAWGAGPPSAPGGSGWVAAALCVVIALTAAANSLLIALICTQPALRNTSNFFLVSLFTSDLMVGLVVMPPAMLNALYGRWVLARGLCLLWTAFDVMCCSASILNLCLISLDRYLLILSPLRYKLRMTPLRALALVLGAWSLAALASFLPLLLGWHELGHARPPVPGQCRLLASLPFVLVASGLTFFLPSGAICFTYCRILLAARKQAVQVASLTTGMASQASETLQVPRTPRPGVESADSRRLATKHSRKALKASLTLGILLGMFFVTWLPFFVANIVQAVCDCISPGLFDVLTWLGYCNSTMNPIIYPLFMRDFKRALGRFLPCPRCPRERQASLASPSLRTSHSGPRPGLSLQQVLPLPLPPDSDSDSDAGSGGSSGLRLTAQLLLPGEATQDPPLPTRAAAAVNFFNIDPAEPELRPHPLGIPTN

Row | Ki [1] | Ki [2] | Ki [3] | bioavailability [4] | Ki [5] | Compound
1 | > 1000 nM | > 1000 nM | 3 nM | 12% | 300 nM | C[C@H](Nc1nc(N)nc(NCCOc2ccccc2)n1)c1ccccc1
2 | 160 nM | > 1000 nM | 9 nM | 15% | > 1000 nM | C[C@H](Nc1nc(N)nc(NCCc2ccccn2)n1)c1ccc(F)cc1
3 | – | – | 54 nM | – | – | Cc1nc(NCCOc2ccccc2)nc(N[C@@H](C)c2ccccc2)n1
4 | – | – | 23 nM | – | – | C[C@H](Nc1nc(NCCOc2ccccc2)nc(N(C)C)n1)c1ccccc1
5 | > 1000 nM | > 1000 nM | – | 57% | 100 nM | C[C@H](Nc1nc(N)nc(NCCOc2ccc(F)cc2)n1)c1ccc(F)cc1
6 | – | – | 8 nM | – | – | CC(Nc1nc(N)nc(NCCc2ccccc2)n1)c1ccc(F)cc1 (stereo not drawn)
7 | – | – | 3 nM | – | – | C[C@H](Nc1ncnc(NCCOc2ccccc2)n1)c1ccccc1
8 | – | – | > 1000 nM | – | – | C[C@@H](Nc1nc(N)nc(NCCOc2ccccc2)n1)c1ccccc1
9 | 20 nM | 172 nM | 2 nM | 44% | 200 nM | C[C@H](Nc1nc(N)nc(NCCc2ccc(F)cc2)n1)c1ccc(F)cc1
10 | – | – | 10 nM | – | – | C[C@H](Nc1nc(F)nc(NCCOc2ccccc2)n1)c1ccccc1
11 | 10 nM | 380 nM | 2 nM | – | > 1000 nM | CC(Nc1nc(N)nc(NCCc2cccs2)n1)c1ccc(F)cc1 (racemic)
12 | – | – | 60 nM | – | – | CC(Nc1nc(N)nc(NCCCc2ccccc2)n1)c1ccccc1 (racemic)
13 | – | – | 8 nM | – | – | CC(Nc1nc(N)nc(NCCOc2ccccc2)n1)c1ccccc1 (racemic)
14 | – | – | > 41000 nM | – | – | CC(Nc1nc(N)nc(NCCc2cccnc2)n1)c1ccc(F)cc1 (racemic)
15 | – | – | > 1000 nM | – | – | CC(Nc1nc(N)nc(NCCc2ccncc2)n1)c1ccc(F)cc1 (racemic)
